MEKK3 PB1 HTS = modulators of MEKK3-MEK5 PB1 binding, primary screen, biochemical, wildtype MEKK3, multiplex bead flow cytometry, Alexa488-MEK5; bead-based flow cytometry, Alexa488-MEK5 binding to MEKK3; actives lie on both sides; 0 = blocked by unlabeled MEK5, 100 = vehicle; binding response (% of control), % at 10 µM; 290,000 compounds, 1.4% hits;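 active means binding response more than 3 SD above or below the average of its plate-row segment, actives on both sides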;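 further: Alexa488 bead fluorescence after subtracting the streptavidin-only scavenger bead signal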
Target sequence (Q99759 whole entry, looked up): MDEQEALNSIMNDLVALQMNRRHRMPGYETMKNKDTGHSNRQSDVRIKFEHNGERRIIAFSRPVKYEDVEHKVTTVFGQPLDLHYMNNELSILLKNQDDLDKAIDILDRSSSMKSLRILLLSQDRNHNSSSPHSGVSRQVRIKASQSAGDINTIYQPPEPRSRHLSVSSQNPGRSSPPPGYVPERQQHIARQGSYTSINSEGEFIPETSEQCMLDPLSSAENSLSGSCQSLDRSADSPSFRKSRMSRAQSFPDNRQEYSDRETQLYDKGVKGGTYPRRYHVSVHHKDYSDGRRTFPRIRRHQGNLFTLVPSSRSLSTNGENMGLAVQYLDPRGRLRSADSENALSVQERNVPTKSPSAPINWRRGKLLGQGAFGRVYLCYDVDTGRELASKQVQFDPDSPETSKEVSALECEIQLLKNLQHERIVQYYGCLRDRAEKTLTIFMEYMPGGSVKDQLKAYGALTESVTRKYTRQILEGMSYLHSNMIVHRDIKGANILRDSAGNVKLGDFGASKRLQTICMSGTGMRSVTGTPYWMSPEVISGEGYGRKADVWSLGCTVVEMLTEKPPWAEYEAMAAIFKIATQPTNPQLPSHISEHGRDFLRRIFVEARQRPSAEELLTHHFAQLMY
Arr AP2 block = inhibitors of beta-arrestin/AP2 binding, primary screen, biochemical, GPCR trafficking, flow cytometry | inhibition, % at 10 µM | FITC-arrestin peptide / GST-AP2 beads; AP2 beta2 appendage carries R879A mutation | AID 504490, 2011 | beta-arrestin 1 C-terminal peptide binding to AP2 beta2-adaptin appendage (human) | 340,000 compounds, 0.31% hits;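 active means inhibition above a set limit, near 3 SD of compounds lacking own fluorescence, cut at about 54% in these data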
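System: GST-AP2 R879A glutathione beads | Also added: FITC-arrestin peptide, 50 nM | Times: 12 min plus 1 h, RT | Signal: Bead flow cytometry, FITC channel | Buffer or medium: PBS with 0.05% Tween 20 and 0.1% BSA | Read-out basis: Percent drop in bead-associated FITC signal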
MEKK2 WT-MEK5 = modulators of MEK5 binding to wildtype MEKK2, primary screen, biochemical, multiplex bead flow cytometry, Alexa488-MEK5 | Alexa488-MEK5 binding to MEKK2 WT; actives lie on both sides | binding response (% of control), % at 10 µM | 290,000 compounds, 1.1% hits; in the data active means binding response below about 67% or above about 130%
MEKK2mut PB1 HTS = MEK5 binding signal on mutant MEKK2 PB1, primary screen, biochemical, multiplex bead flow cytometry, Alexa488-MEK5; Alexa488-MEK5 binding to MEKK2 mutant; percent response, % at 10 µM; 290,000 compounds, 0.35% hits; AID 1530, 2009; in the data active means percent response above about 24%, passing the limit was not always enough
MEKK2wt confirm = modulators of MEK5 binding to wildtype MEKK2, confirmation, biochemical, single concentration, multiplex bead flow cytometry; 5,900 compounds, 2.4% hits; binding response (% of control), % at 10 µM; Alexa488-MEK5 binding to MEKK2 WT; actives lie on both sides; shares compounds with MEKK3 PB1 HTS; in the data active means binding response below about 16% or above about 210%; inactive means in between
MEKK2mut confirm = mutant MEKK2 PB1-MEK5 binding signal retest – biochemical, single concentration, multiplex bead flow cytometry, confirmation; shares compounds with MEKK3 PB1 HTS; Alexa488-MEK5 binding to MEKK2 mutant; percent response, % at 10 µM; 5,900 compounds, 2% hits; in the data active means percent response mostly above about 71%, no sharp cut-off; inactive means mostly below about 38%;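 further: higher means compound restores mutant binding toward wildtype level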
MEKK3-MEK5 inh = MEKK3 wild-type PB1 binding to MEK5, inhibitors, confirmation, biochemical, bead multiplex flow cytometry, single concentration, wildtype. 5,900 compounds, 1.8% hits. AID 1894, 2009. shares compounds with MEKK3 PB1 HTS. binding response (% of control), % at 10 µM. Alexa488-MEK5 binding to MEKK3; active compounds read low;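 active means binding response below 72% of control, or above a set upper limit, though filed actives all read lower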;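 further: lower values mean stronger disruption of MEK5 binding to MEKK3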
A number is an active result; . = inactive; / = not tested or not shown; [ ] = remark or other dose. Hits are enriched below; roughly 2.3% of the tested compounds scored in any of these assays.

SMILES	MEKK3 PB1 HTS	Arr AP2 block	MEKK2 WT-MEK5	MEKK2mut PB1 HTS	MEKK2wt confirm	MEKK2mut confirm	MEKK3-MEK5 inh
CCc1nc(Nc2ccc(N3CCN(C(C)=O)CC3)cc2)c2oc3ccccc3c2n1	.	.	.	.	/	/	/
COc1ccc(C2/C(=C(/O)c3ccc(F)cc3)C(=O)C(=O)N2CCCN2CCOCC2)cc1OC (configuration not stated)	.	.	.	.	/	/	/
CCOC(=O)/C(C#N)=C1\SS/C(=C(/C#N)C(=O)OCC)S1	.	/	.	.	/	/	/
C=CCNC(=O)c1ccc2nc(Cc3ccc(OC)cc3)oc2c1	.	.	.	.	/	/	/
CCN(CC)CCn1c(=O)n(-c2ccc(Cl)cc2)c(=O)c2c3c(sc21)CN(C)CC3	.	.	.	.	/	/	/
CC1CN(C(=O)c2cccc(Oc3ccccc3)c2)CC(C)O1 (configuration not stated)	.	.	.	.	/	/	/
O=C(CN(c1ccc(Cl)c(Cl)c1)S(=O)(=O)c1ccccc1)N1CCc2ccccc2C1	.	.	.	.	/	/	/
O=C(CSc1nnc(CNC(=O)c2c(F)cccc2Cl)o1)Nc1ccccc1	/	.	/	/	/	/	/
Cc1cc(C)c(S(=O)(=O)N2CCCCC2CCNC(=O)C(=O)NCc2ccccn2)c(C)c1 (configuration not stated)	/	.	/	/	/	/	/
C=CCNc1oc(-c2cccc(F)c2)nc1C#N	/	.	/	/	/	/	/
Cc1ccc(-c2cc3nc(-c4ccc(Br)cc4)cc(N)n3n2)cc1	134.0	.	.	.	.	.	.
CCOC(=O)c1ccc(N2C(=O)CC(Nc3ccc(O)cc3)C2=O)cc1 (configuration not stated)	128	.	.	.	.	.	.
COC(=O)c1c(NC(=O)CN2CCN(C(=O)c3ccco3)CC2)c2c(C)cccc2n1C	122	.	.	.	.	.	.
CC1CCCN(CCOCCSc2ccccc2)C1 (configuration not stated)	133.0	.	.	.	.	.	.
CC(=O)Nc1ccc(-c2cc(C(=O)O)c3ccccc3n2)cc1	58.0[inhibitor]	.	61.0[inhibitor]	.	.	.	.
CCOC(=O)C1CCCN(S(=O)(=O)c2cnc(Cl)c(Br)c2)C1 (configuration not stated)	.	.	.	.	/	/	/
C[n+]1c2n(c3ccccc31)N=C(c1ccc(-c3ccccc3)cc1)CS2	.	.	159	.	.	.	.
CC1CCCN(CCOCCOc2ccc(Br)cc2Cl)C1 (configuration not stated)	150.0	.	.	.	.	.	.
CCN(CC)C(=O)CSc1nnc(CSc2ncccn2)n1C	.	.	.	.	/	/	/
O=c1c(-c2ccc3c(c2)OCCO3)coc2cc(OC3OC(CO)C(O)C(O)C3O)ccc12 (configuration not stated)	44[inhibitor]	.	46[inhibitor]	.	.	.	.
COc1ccc(-c2csc(N(C)C(=O)c3cccs3)n2)cc1	.	.	.	.	/	/	/
Cc1ccc(CNC(=O)NC23CC4CC(CC(C4)C2)C3)cc1	.	.	.	.	/	/	/
CC(C)(C)NC(=O)C(c1ccncc1)N(C(=O)c1csnn1)c1cccc2ccccc12 (configuration not stated)	143	.	.	.	.	.	.
CC1CCN(C(=O)COC(=O)c2cc3ccccc3oc2=O)CC1	/	.	/	/	/	/	/
COC(=O)c1c(NC(=O)/C=C/c2ccco2)sc2c1CCC2	134.0	.	.	.	.	.	.
SMILES	MEKK3 PB1 HTS	Arr AP2 block	MEKK2 WT-MEK5	MEKK2mut PB1 HTS	MEKK2wt confirm	MEKK2mut confirm	MEKK3-MEK5 inh
Cc1ccc(S(=O)(=O)Nc2ccc(NC(=O)Nc3cccc(C(F)(F)F)c3)cc2)cc1	.	.	171	54	.	.	.
O=C(OCCN=C1NS(=O)(=O)c2ccccc21)c1ccccc1	122.0	.	.	.	.	.	.
COc1cccc(/C=N/NC(=O)CCc2n[nH]c(=O)[nH]c2=O)c1O	128	.	.	.	.	.	.
CCCCCCCSc1ncnc2[nH]ncc12	/	.	/	/	/	/	/
CCCCCc1ccc(OCCCC[n+]2ccccc2)c(CCCCC)c1	.	.	164.0	.	.	.	.
C(=C\c1nc(-c2cccnc2)no1)/c1ccccc1	3.0[inhibitor]	.	6.0[inhibitor]	.	.	.	.
O=C(NC(=S)NCCC1=CCCCC1)c1cncc(Br)c1	152.0	.	.	.	.	.	.
CCN(CC(O)Cn1c2ccccc2c2ccccc21)S(=O)(=O)c1ccc(C)cc1 (configuration not stated)	125.0	.	.	.	.	.	.
CCCCN(C)CC(O)Cn1cc(/C=C/C(=O)c2ccc(C)cc2)c2ccccc21 (configuration not stated)	.	.	186.0	54.0	.	.	.
CCOc1ccccc1OCCCC(=O)Nc1sccc1C(N)=O	151.0	.	.	.	.	.	.
Cc1ccc(SCC(=O)NNC(=O)CCS(=O)(=O)c2ccccc2)cc1	/	.	/	/	/	/	/
CC(C)(C)c1ccc(/C=C(\C#N)C(=O)NC2CC2)cc1	/	.	/	/	/	/	/
Clc1ccccc1/C=C/c1nc(-c2cccnc2)no1	.	.	.	.	/	/	/
O=C(NCc1ccccc1F)C1CCCN1C(=O)Nc1ccc(F)cc1 (configuration not stated)	.	.	.	.	/	/	/
O=C(C[n+]1cc(-c2ccc(Cl)cc2)n2c1CCC2)Nc1nc(-c2ccccc2)cs1	.	.	146	.	.	.	.
CSc1ccccc1C(=O)N1CCC2(CC1)CC(=O)c1ccccc1O2	/	.	/	/	/	/	/
C/C(=N/NC(=O)c1ccc(O)cc1)c1cccc([N+](=O)[O-])c1	.	.	.	.	/	/	/
Cc1cn([C@H]2C[C@H](O)[C@@H](CCC(=O)NCCc3cnc[nH]3)O2)c(=O)[nH]c1=O	/	.	/	/	/	/	/
O=C(NC1CCN(C(=O)Nc2ccccc2Cl)CC1)c1cccc(F)c1	.	.	.	.	/	/	/
